By inhibition is commonly meant how much of the control response was suppressed. The IC50 is the concentration that inhibits the measured activity by half. In general, Ki refers to a dissociation constant, usually derived from enzyme kinetics or from competition with a known ligand. Low readings indicate higher affinity, high ones lower affinity.

These results are taken from ChEMBL document CHEMBL1153398, “Synthesis, activity and molecular modeling of a new series of chromones as low molecular weight protein tyrosine phosphatase inhibitors” (Bioorg Med Chem, 2009).

Calls of active or inactive are those of the source. The rule behind the calls is not given here.

Assay [1] addresses T1, Low molecular weight phosphotyrosine protein phosphatase (Homo sapiens) (UniProt P24666).
T1 sequence (whole entry): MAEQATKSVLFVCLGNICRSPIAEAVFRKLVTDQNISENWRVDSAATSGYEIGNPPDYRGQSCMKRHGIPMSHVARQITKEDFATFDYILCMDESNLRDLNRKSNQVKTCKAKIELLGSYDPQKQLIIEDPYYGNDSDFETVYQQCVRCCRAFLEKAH
As to the kind of experiment: Inhibition of human cloned LMW-PTP isoform 1 expressed in Escherichia coli TB1 at 20 uM. Put shortly: (§1)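 GST-fused human enzymes (LMW-PTP IF1 or IF2, or PTP-1B) expressed in E. coli TB1, affinity-purified, thrombin-cleaved (3 h, 37 °C) and gel-filtered. […] Reaction stopped with 1 M KOH; p-nitrophenol read at 400 nm. Initial rates in triplicate; IC50 fitted to Vi/V° = IC50/(IC50+[I]); single-concentration lines give % inhibition.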

Assay [2] concerns the target T2, Tyrosine-protein phosphatase non-receptor type 1 (Homo sapiens) (UniProt P18031).
T2 sequence (whole entry): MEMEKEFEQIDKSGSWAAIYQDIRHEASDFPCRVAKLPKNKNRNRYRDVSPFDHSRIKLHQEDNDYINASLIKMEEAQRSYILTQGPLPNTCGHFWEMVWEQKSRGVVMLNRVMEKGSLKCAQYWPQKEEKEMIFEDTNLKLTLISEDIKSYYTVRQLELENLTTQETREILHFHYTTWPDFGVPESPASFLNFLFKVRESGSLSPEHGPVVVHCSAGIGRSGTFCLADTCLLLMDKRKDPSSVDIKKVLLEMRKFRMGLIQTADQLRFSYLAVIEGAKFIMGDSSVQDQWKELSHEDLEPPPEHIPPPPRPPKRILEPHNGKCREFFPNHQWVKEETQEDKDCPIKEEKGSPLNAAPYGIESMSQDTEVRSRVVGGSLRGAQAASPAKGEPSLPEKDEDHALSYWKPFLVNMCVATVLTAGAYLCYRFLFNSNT
The experiment in a line: Inhibition of human cloned PTP1B expressed in Escherichia coli TB1 at 20 uM. The method in brief: as §1

For assay [3], the target named is T1, Low molecular weight phosphotyrosine protein phosphatase (Homo sapiens). The experiment in a line: Inhibition of human cloned LMW-PTP isoform 2 expressed in Escherichia coli TB1 at 20 uM. The method in brief:
as §1

The target of assay [4] is T3, Low molecular weight phosphotyrosine protein phosphatase (Homo sapiens, UniProt P24666).
T3 sequence (P24666 whole entry): T1 sequence (whole entry)
The experiment in a line: Inhibition of human cloned LMW-PTP isoform 1 expressed in Escherichia coli TB1.

In assay [5] the target is Insulin receptor (Homo sapiens) (UniProt P06213). As to the kind of experiment: Activation of human insulin receptor beta expressed in human HepG2 cells assessed as stimulation of receptor phosphorylation at 10 uM after 90 mins by SDS-PAGE. The assay is classed as cell-based. Put shortly:
(§2)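 HepG2 cells grown in DMEM with 10% bovine calf serum, 37 °C, 5% CO2; subconfluent cells serum-starved 20 h. Inhibitor added to medium at 10 µM final, 90 min, 37 °C; 10 nM insulin, 0.5% DMSO and 10 µM orthovanadate as references. Lysis in SDS Laemmli buffer, SDS-PAGE, Western blot for phospho-IRβ, then stripped and reprobed for phospho-Akt, phosphotyrosine and actin. At least three separate experiments.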

Assay [6] deals with T3, Low molecular weight phosphotyrosine protein phosphatase. As to the kind of experiment: Inhibition of human cloned LMW-PTP isoform 1 expressed in Escherichia coli TB1 by mixed type inhibition assay.
Assay [7] deals with Insulin receptor (Homo sapiens) (UniProt P06213). As to the kind of experiment: Activation of human insulin receptor beta expressed in human HepG2 cells assessed as increase in tyrosine phosphorylation level at 10 uM after 90 mins by SDS-PAGE. The assay is classed as cell-based. The method in brief:
as §2

For assay [8], the target named is T3, Low molecular weight phosphotyrosine protein phosphatase. As to the kind of experiment: Inhibition of human cloned LMW-PTP isoform 2 expressed in Escherichia coli TB1.
For assay [9], the target named is T4, Tyrosine-protein phosphatase non-receptor type 1 (Homo sapiens, UniProt P18031).
T4 sequence (P18031 whole entry): T2 sequence (whole entry)
The experiment in a line: Inhibition of human cloned PTP1B expressed in Escherichia coli TB1. Put shortly: as §1

For assay [10], the target named is T3, Low molecular weight phosphotyrosine protein phosphatase. As to the kind of experiment: Inhibition of human cloned LMW-PTP isoform 2 expressed in Escherichia coli TB1 by mixed type inhibition assay.
Assay [11] deals with Insulin receptor (Homo sapiens) (UniProt P06213). The experiment in a line: Activation of human insulin receptor beta expressed in human HepG2 cells assessed as increase in Akt phosphorylation level at 10 uM after 90 mins by SDS-PAGE. The class given is cell-based. Put shortly: as §2
Assay [12] deals with T1, Low molecular weight phosphotyrosine protein phosphatase (Homo sapiens). The experiment in a line: Inhibition of human cloned LMW-PTP isoform 1 expressed in Escherichia coli TB1 at 15 uM. The method in brief:
as §1

Assay [13] has the same target. As to the kind of experiment: Inhibition of human cloned LMW-PTP isoform 2 expressed in Escherichia coli TB1 at 15 uM. Put shortly: as §1
The target in assay [14] is T2, Tyrosine-protein phosphatase non-receptor type 1 (Homo sapiens). As to the kind of experiment: Inhibition of human cloned PTP1B expressed in Escherichia coli TB1 at 15 uM. Put shortly: as §1
Assay [15] deals with T4, Tyrosine-protein phosphatase non-receptor type 1. The experiment in a line: Inhibition of human cloned PTP1B expressed in Escherichia coli TB1 by mixed type inhibition assay.
Assay [16] shares this target. As to the kind of experiment: Inhibition of human recombinant PTP1B.
Assay [17] deals with T3, Low molecular weight phosphotyrosine protein phosphatase. As to the kind of experiment: Inhibition of human cloned LMW-PTP isoform 2 expressed in Escherichia coli TB1 by competitive inhibition assay.
The target is the same in assay [18]. As to the kind of experiment: Inhibition of human cloned LMW-PTP isoform 1 expressed in Escherichia coli TB1 by competitive inhibition assay.

Insulin receptor (Homo sapiens), sequence (P06213 28-758 limits assumed): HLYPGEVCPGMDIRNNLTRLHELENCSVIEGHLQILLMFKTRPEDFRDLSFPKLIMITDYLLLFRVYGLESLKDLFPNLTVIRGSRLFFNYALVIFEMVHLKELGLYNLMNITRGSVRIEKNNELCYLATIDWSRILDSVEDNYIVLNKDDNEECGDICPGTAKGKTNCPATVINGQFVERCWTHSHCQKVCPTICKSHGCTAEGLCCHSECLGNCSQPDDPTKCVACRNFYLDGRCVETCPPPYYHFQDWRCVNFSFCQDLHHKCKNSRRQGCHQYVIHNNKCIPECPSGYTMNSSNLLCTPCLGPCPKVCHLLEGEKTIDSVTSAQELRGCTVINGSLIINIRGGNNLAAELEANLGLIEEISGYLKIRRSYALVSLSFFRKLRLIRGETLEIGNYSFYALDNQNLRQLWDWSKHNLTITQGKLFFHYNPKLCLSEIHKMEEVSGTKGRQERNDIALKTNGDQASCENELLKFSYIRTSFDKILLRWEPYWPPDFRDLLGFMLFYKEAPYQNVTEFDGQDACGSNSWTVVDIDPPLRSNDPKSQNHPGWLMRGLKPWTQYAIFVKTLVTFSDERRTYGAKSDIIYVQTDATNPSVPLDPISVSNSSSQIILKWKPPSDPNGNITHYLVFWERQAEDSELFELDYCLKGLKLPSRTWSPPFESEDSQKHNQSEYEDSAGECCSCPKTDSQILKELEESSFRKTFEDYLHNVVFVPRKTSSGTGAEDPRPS
Insulin receptor (Homo sapiens), sequence (P06213 763-1382 limits assumed): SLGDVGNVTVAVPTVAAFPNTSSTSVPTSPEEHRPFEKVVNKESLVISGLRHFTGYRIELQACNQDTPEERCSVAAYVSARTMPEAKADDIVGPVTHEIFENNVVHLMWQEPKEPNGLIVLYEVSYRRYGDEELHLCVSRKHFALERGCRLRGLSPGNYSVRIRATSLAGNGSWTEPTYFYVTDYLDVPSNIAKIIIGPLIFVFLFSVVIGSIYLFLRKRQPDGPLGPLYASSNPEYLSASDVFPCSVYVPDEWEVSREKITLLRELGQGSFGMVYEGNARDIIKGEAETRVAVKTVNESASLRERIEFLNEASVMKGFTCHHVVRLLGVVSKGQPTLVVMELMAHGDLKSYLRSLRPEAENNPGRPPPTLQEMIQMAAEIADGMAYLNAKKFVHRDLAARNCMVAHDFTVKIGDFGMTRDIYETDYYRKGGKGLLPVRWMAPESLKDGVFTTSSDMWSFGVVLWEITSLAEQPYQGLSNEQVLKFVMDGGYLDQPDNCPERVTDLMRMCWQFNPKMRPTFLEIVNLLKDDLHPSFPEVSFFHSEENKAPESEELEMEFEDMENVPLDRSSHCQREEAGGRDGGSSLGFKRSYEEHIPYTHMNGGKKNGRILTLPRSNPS

For `Oc1ccc(-c2ccccc2)c(O)c1`, the inhibition in [1] stood at 0%; in [2] it was 10%; in [3] it was 0%.

For the compound `O=C(O)c1ccc(-c2ccccc2)cc1O`, the values for the inhibition in [1], in assay [2] and in assay [3] were 0%, 5% and 0%, respectively.

Regarding `O=c1c(Cc2ccc(-c3ccc(O)c(O)c3)cc2)c(-c2ccc(O)cc2)oc2cc(O)ccc12`, the results for the IC50 in [4], in assay [8] and in [9] were 7.4 µM, 12.4 µM and 7.7 µM, respectively. The result in assay [5], in assay [7] and in [11] was Active. Besides, the Ki in assay [6] worked out at 2.23 µM; in [10], 2.68 µM.

`O=c1c(Cc2ccc(-c3ccc(O)c(O)c3)cc2)c(-c2ccc(O)cc2)oc2ccccc12`: the IC50 worked out at 14.3 µM in assay [4], 12.6 µM in assay [8] and 5 µM in [9].

As to `O=c1cc(Cc2ccc(O)cc2)oc2cc(O)ccc12`, the inhibition in assay [12] was determined as 10%; in assay [13] it was 10%; in assay [14] it was 0%.

With `O=c1c(Cc2ccc(-c3ccccc3)cc2)c(Cc2ccc(O)cc2)oc2cc(O)ccc12`, the figures for the IC50 in [4] and in assay [8] were 5.3 µM and 17.5 µM, respectively. The compound also came in with an inhibition in [14] of 10%.

Take `O=c1cc(-c2ccc(O)cc2)oc2cc(O)c(O)cc12`: the inhibition turned out to be 25% in assay [1], 10% in assay [2] and 10% in assay [3].

As to `O=C(O)c1cccc(-c2ccc(Cc3c(-c4ccc(O)cc4)oc4cc(O)ccc4c3=O)cc2)c1`, the IC50 was found to be 11.4 µM in [4], 26.8 µM in assay [8] and 6.2 µM in [9].

For `O=c1c(Cc2ccc(-c3ccccc3)cc2)c(CCCc2ccc(O)cc2)oc2cc(O)ccc12`, the values for the inhibition in assay [12], in assay [13] and in [14] were 10%, 10% and 0%, respectively.

As to `O=c1c(Cc2cccc(-c3ccc(O)c(O)c3)c2)c(-c2ccc(O)cc2)oc2cc(O)ccc12`, the inhibition in assay [1] was 60%; in [2], 50%; in assay [3], 25%.

In the case of `O=C(O)c1ccc(-c2ccc(Cc3c(-c4ccc(O)cc4)oc4cc(O)ccc4c3=O)cc2)cc1O`, the results for the IC50 in assay [4], in assay [8] and in [9] were 1.3 µM, 2.2 µM and 1 µM, respectively. In addition, the result in assay [5], in assay [7] and in assay [11] was Active.

Turning to `O=C(O)c1ccc(-c2ccc(Cc3c(-c4ccc(O)cc4)oc4ccccc4c3=O)cc2)cc1O`, the IC50 in assay [4] was 0.7 µM; in [8], 5.7 µM; in assay [9], 0.9 µM.

Regarding `O=c1c(Cc2ccccc2)c(Cc2ccc(O)cc2)oc2cc(O)ccc12`, the inhibition turned out to be 10% in [12], 10% in assay [13] and 0% in assay [14].

Take `O=C(O)c1ccc(-c2cccc(Cc3c(-c4ccc(O)cc4)oc4cc(O)ccc4c3=O)c2)cc1O`: the inhibition in assay [1] came out at 5%; in [2], 50%; in assay [3], 10%.

With `O=c1c(Cc2ccc(-c3ccc(O)cc3)cc2)c(-c2ccc(O)cc2)oc2cc(O)ccc12`, the IC50 in assay [9] is 17 µM.

In the case of `O=c1c(Cc2ccc(-c3ccccc3)cc2)c(-c2ccc(O)cc2)oc2cc(O)ccc12`, the IC50 was 5.7 µM in [4] and 13.9 µM in [8]. In addition, the Ki in assay [15] is 29.1 µM; in assay [6], 2.5 µM; in assay [10], 7.8 µM. The compound also gave an inhibition in [14] of 4%.

Regarding `O=c1c(Cc2ccc(-c3ccccc3)cc2)c(CCc2ccc(O)cc2)oc2cc(O)ccc12`, the IC50 in [4] was 6.5 µM; in assay [8], 17.3 µM. Besides, the inhibition in assay [14] turned out to be 20%.

As to `O=C(c1ccc(O)cc1)c1oc2ccccc2c1-c1ccc(-c2ccc(O)cc2)cc1`, the IC50 in assay [16] came out at 1.08 µM.

As for `O=c1c(Cc2ccc(-c3ccccc3)cc2)c(-c2ccc(O)cc2)oc2cc(O)c(O)cc12`, the IC50 in assay [4] worked out at 1.1 µM; in assay [8], 3 µM; in assay [9], 2 µM. Besides, the Ki in [17] came to 0.34 µM; in assay [18] it was 0.27 µM. For the same compound, the outcome in [5] and in assay [7] was Active.

On to `Oc1ccc(-c2ccccc2)cc1O`, for which the inhibition worked out at 0% in assay [1], 20% in assay [2] and 0% in assay [3].

On to `O=c1c(Cc2ccc(-c3ccccc3)cc2)c(Cc2ccc(O)cc2)oc2ccc(O)cc12`, for which the IC50 was found to be 8.6 µM in [4] and 17.2 µM in assay [8]. The same compound yielded an inhibition in [14] of 20%.
